This is an account of results in publication PMC6219704 (Cell chemical biology, 2018).

For test [1], the system named is E. coli strains with A2503C, A2059G or A2059C in the 23S rRNA. The experiment in a line: MIC against erythromycin-resistant strains with 23S rRNA mutations. It counts as cell-based, Escherichia coli. As to conditions: Table S2 (not available). Summed up:
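Broth microdilution in Müller-Hinton broth with E. coli grown at 37°C. Test compounds started at 128 μM and were serially two-fold diluted, then halved again on adding bacteria to 2.5 × 10^4 CFU/well. Plates sealed and incubated overnight at 37°C. MIC taken as the lowest concentration preventing visible growth.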

Test [2] deals with E. coli ribosomes on H-ns-PPP mRNA (Escherichia coli, UniProt P60723). The experiment in a line: Toeprinting assay in fully reconstituted in vitro translation system. It counts as biochemical. As to conditions: 1-100 μM peptide, 100 μM thiostrepton; 15 min 37°C.

As to `CC[C@H]1OC(=O)[C@H](C)[C@@H](O[C@H]2C[C@@](C)(OC)[C@@H](O)[C@H](C)O2)[C@H](C)[C@@H](O[C@@H]2O[C@H](C)C[C@H](N(C)C)[C@H]2O)[C@](C)(O)C[C@@H](C)C(=O)[C@H](C)[C@@H](O)[C@]1(C)O` [erythromycin], the “Change in MIC with 23S rRNA mutations versus wildtype (in words)” value in test [1] is on record as “increased MIC”.
Regarding `C=C(NC(=O)C(=C)NC(=O)c1csc(C2=N[C@@H]3c4csc(n4)[C@H]4NC(=O)c5csc(n5)[C@H]([C@](C)(O)[C@@H](C)O)NC(=O)[C@H]5CSC(=N5)/C(=C/C)NC(=O)[C@H]([C@@H](C)O)NC(=O)c5csc(n5)[C@]3(CC2)NC(=O)[C@H](C)NC(=O)C(=C)NC(=O)[C@H](C)NC(=O)[C@H]([C@@H](C)CC)N[C@@H]2C=Cc3c([C@H](C)O)cc(nc3[C@H]2O)C(=O)O[C@@H]4C)n1)C(N)=O` [thiostrepton], the “Toeprint result (in words)” value in test [2] is “ribosomes can initiate at the AUG start codon but cannot translate further”.
